Experimental data: ChEMBL document CHEMBL3627671, “Novel derivatives of nitro-substituted salicylic acids: Synthesis, antimicrobial activity and cytotoxicity” (Bioorg Med Chem, 2015)

How the values were obtained:
Trichosporon asahii [1] = test: Antifungal activity against Trichosporon asahii 1188 after 48 hrs by microdilution broth method; format: functional; conditions: Trichosporon asahii, 1188, 48 h
How it was run: (§1)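 CLSI M27-A3 broth microdilution in RPMI 1640 with glutamine, buffered to pH 7.0 with MOPS; DMSO diluent. Yeast inoculum 5 × 10^3 ± 0.2 CFU/mL. Moulds grown on Sabouraud agar 3–10 days before spore harvest, final inoculum 0.5-5 × 10^4 CFU/mL, checked in a Bürker chamber. Incubated dark, humid, 35 °C, read at 24 and 48 h visually and at 540 nm. MIC taken as ≥80% (yeasts) or ≥50% (filamentous) growth reduction versus control.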

Trichosporon asahii [2] = test: Antifungal activity against Trichosporon asahii 1188 after 24 hrs by microdilution broth method; format: functional; conditions: Trichosporon asahii, 1188, 24 h; how it was run: as §1
Candida albicans [3] = test: Antifungal activity against Candida albicans ATCC 44859 after 48 hrs by microdilution broth method; format: functional; conditions: ATCC 44859, 48 h; how it was run: as §1
Aspergillus fumigatus [4] = test: Antifungal activity against Aspergillus fumigatus 231 after 24 hrs by microdilution broth method; format: functional; conditions: Aspergillus fumigatus, 231, 24 h; how it was run: as §1
[5] = system: Staphylococcus epidermidis; test: Antibacterial activity against Staphylococcus epidermidis H 6966/08 after 48 hrs by microdilution broth method; format: functional; conditions: H 6966/08, 48 h
How it was run: (§2)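 Mueller-Hinton broth microdilution (modified M07-A07), pH 7.4 (±0.2). Compounds dissolved in DMSO, tested at final 500 to 0.49 µmol/L. Inoculum in sterile water matched to 0.5 McFarland. Incubated in the dark, humid atmosphere, 35 °C, read at 24 and 48 h visually and at 540 nm. MIC taken as ≥95% growth reduction (IC95) versus control.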

Pseudomonas aeruginosa [6] = test: Antibacterial activity against Pseudomonas aeruginosa CCM 1961 after 24 hrs by microdilution broth method; format: functional; conditions: CCM 1961, 24 h; how it was run: as §2
Mycobacterium avium [7] = test: Antimycobacterial activity against Mycobacterium avium 330/80 after 14 days; format: functional; conditions: 330/80, 336 h
[8] = Selectivity index, ratio of CI50 for human HepG2 cells to MIC100 for Mycobacterium tuberculosis H37Rv 331/88
[9] = system: Trichophyton mentagrophytes; test: Antifungal activity against Trichophyton mentagrophytes 445 after 24 hrs by microdilution broth method; format: functional; conditions: Trichophyton mentagrophytes, 445, 24 h
Mycobacterium kansasii [10] = test: Antimycobacterial activity against Mycobacterium kansasii 235/80 after 21 days; format: functional; conditions: 235/80, 504 h
How it was run: (§3)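 Šula's semisynthetic medium micromethod at 37 °C, read after 7, 14 and 21 days. The 1.0 McFarland suspension was diluted 10^-4. MIC determined. 6509/96 is a clinical isolate.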

Klebsiella pneumoniae [11] = test: Antibacterial activity against Klebsiella pneumoniae D 11750/08 after 24 hrs by microdilution broth method; format: functional; conditions: D 11750/08, 24 h; how it was run: as §2
Klebsiella pneumoniae [12] = test: Antibacterial activity against ESBL-positive Klebsiella pneumoniae J 14368/08 after 48 hrs by microdilution broth method; format: functional; conditions: J 14368/08, 48 h; how it was run: as §2
Lichtheimia corymbifera [13] = test: Antifungal activity against Absidia corymbifera 272 after 24 hrs by microdilution broth method; format: functional; conditions: Lichtheimia corymbifera, 272, 24 h; how it was run: as §1
Nakaseomyces glabratus [14] = test: Antifungal activity against Candida glabrata 20/I after 24 hrs by microdilution broth method; format: functional; how it was run: as §1
Staphylococcus aureus [15] = test: Antibacterial activity against Staphylococcus aureus CCM 4516/08 after 24 hrs by microdilution broth method; format: functional; conditions: CCM 4516/08, 24 h
Nakaseomyces glabratus [16] = test: Antifungal activity against Candida glabrata 20/I after 48 hrs by microdilution broth method; format: functional; how it was run: as §1
Staphylococcus aureus [17] = test: Antibacterial activity against methicillin-resistant Staphylococcus aureus H 5996/08 after 48 hrs by microdilution broth method; format: functional; conditions: H 5996/08, 48 h
Candida albicans [18] = test: Antifungal activity against Candida albicans ATCC 44859 after 24 hrs by microdilution broth method; format: functional; conditions: ATCC 44859, 24 h; how it was run: as §1
Enterococcus sp. [19] = test: Antibacterial activity against Enterococcus sp. J 14365/08 after 24 hrs by microdilution broth method; format: functional; conditions: J 14365/08, 24 h; how it was run: as §2
Enterococcus sp. [20] = test: Antibacterial activity against Enterococcus sp. J 14365/08 after 48 hrs by microdilution broth method; format: functional; conditions: J 14365/08, 48 h; how it was run: as §2
Mycobacterium avium [21] = test: Antimycobacterial activity against Mycobacterium avium 330/80 after 21 days; format: functional; conditions: 330/80, 504 h
Aspergillus fumigatus [22] = test: Antifungal activity against Aspergillus fumigatus 231 after 48 hrs by microdilution broth method; format: functional; conditions: Aspergillus fumigatus, 231, 48 h; how it was run: as §1
[23] = system: Trichophyton mentagrophytes; test: Antifungal activity against Trichophyton mentagrophytes 445 after 48 hrs by microdilution broth method; format: functional; conditions: Trichophyton mentagrophytes, 445, 48 h
Lichtheimia corymbifera [24] = test: Antifungal activity against Absidia corymbifera 272 after 48 hrs by microdilution broth method; format: functional; conditions: Lichtheimia corymbifera, 272, 48 h; how it was run: as §1
Pichia kudriavzevii [25] = test: Antifungal activity against Candida krusei E28 after 48 hrs by microdilution broth method; format: functional; conditions: E28, 48 h; how it was run: as §1
[26] = system: Mycobacterium tuberculosis; test: Antimycobacterial activity against Mycobacterium tuberculosis H37Rv 331/88 after 21 days; format: functional; conditions: H37Rv 331/88, 504 h
Staphylococcus aureus [27] = test: Antibacterial activity against methicillin-resistant Staphylococcus aureus H 5996/08 after 24 hrs by microdilution broth method; format: functional; conditions: H 5996/08, 24 h
Mycobacterium kansasii [28] = test: Antimycobacterial activity against Mycobacterium kansasii 235/80 after 7 days; format: functional; conditions: 235/80, 168 h; how it was run: as §3
Mycobacterium kansasii [29] = test: Antimycobacterial activity against Mycobacterium kansasii 6509/96 after 21 days; format: functional; conditions: 6509/96, 504 h; how it was run: as §3
Pseudomonas aeruginosa [30] = test: Antibacterial activity against Pseudomonas aeruginosa CCM 1961 after 48 hrs by microdilution broth method; format: functional; conditions: CCM 1961, 48 h; how it was run: as §2
Escherichia coli [31] = test: Antibacterial activity against Escherichia coli CCM4517 after 48 hrs by microdilution broth method; format: functional; conditions: CCM4517, 48 h; how it was run: as §2
Mycobacterium kansasii [32] = test: Antimycobacterial activity against Mycobacterium kansasii 6509/96 after 7 days; format: functional; conditions: 6509/96, 168 h; how it was run: as §3
Pichia kudriavzevii [33] = test: Antifungal activity against Candida krusei E28 after 24 hrs by microdilution broth method; format: functional; conditions: E28, 24 h; how it was run: as §1
Mycobacterium kansasii [34] = test: Antimycobacterial activity against Mycobacterium kansasii 235/80 after 14 days; format: functional; conditions: 235/80, 336 h; how it was run: as §3
Escherichia coli [35] = test: Antibacterial activity against Escherichia coli CCM4517 after 24 hrs by microdilution broth method; format: functional; conditions: CCM4517, 24 h; how it was run: as §2
Staphylococcus aureus [36] = test: Antibacterial activity against Staphylococcus aureus CCM 4516/08 after 48 hrs by microdilution broth method; format: functional; conditions: CCM 4516/08, 48 h
Klebsiella pneumoniae [37] = test: Antibacterial activity against Klebsiella pneumoniae D 11750/08 after 48 hrs by microdilution broth method; format: functional; conditions: D 11750/08, 48 h; how it was run: as §2
HepG2 = test: Cytotoxicity against human HepG2 cells after 24 hrs […]; format: cell-based; conditions: HepG2, 24 h
Klebsiella pneumoniae [38] = test: Antibacterial activity against ESBL-positive Klebsiella pneumoniae J 14368/08 after 24 hrs by microdilution broth method; format: functional; conditions: J 14368/08, 24 h; how it was run: as §2
[39] = system: Mycobacterium tuberculosis; test: Antimycobacterial activity against Mycobacterium tuberculosis H37Rv 331/88 after 14 days; format: functional; conditions: H37Rv 331/88, 336 h
Mycobacterium kansasii [40] = test: Antimycobacterial activity against Mycobacterium kansasii 6509/96 after 14 days; format: functional; conditions: 6509/96, 336 h; how it was run: as §3
Candida tropicalis [41] = test: Antifungal activity against Candida tropicalis 156 after 48 hrs by microdilution broth method; format: functional; conditions: Candida tropicalis, 156, 48 h; how it was run: as §1
[42] = system: Staphylococcus epidermidis; test: Antibacterial activity against Staphylococcus epidermidis H 6966/08 after 24 hrs by microdilution broth method; format: functional; conditions: H 6966/08, 24 h; how it was run: as §2
Candida tropicalis [43] = test: Antifungal activity against Candida tropicalis 156 after 24 hrs by microdilution broth method; format: functional; conditions: Candida tropicalis, 156, 24 h; how it was run: as §1

O=C(Nc1ccc(Cl)c(Cl)c1)c1cc([N+](=O)[O-])ccc1O
0.556: Selectivity Index [8]
250 µM: MIC [9] | MIC [23]
125 µM: MIC (Mycobacterium avium [7]) | MIC (Enterococcus sp. [19]) | MIC (Enterococcus sp. [20]) | MIC (Mycobacterium avium [21])
> 500 µM: MIC (Trichosporon asahii [1]) | MIC (Trichosporon asahii [2]) | MIC (Candida albicans [3]) | MIC (Aspergillus fumigatus [4]) | MIC (Pseudomonas aeruginosa [6]) | MIC (Klebsiella pneumoniae [11]) | MIC (Klebsiella pneumoniae [12]) | MIC (Lichtheimia corymbifera [13]) | MIC (Nakaseomyces glabratus [14]) | MIC (Nakaseomyces glabratus [16]) | MIC (Candida albicans [18]) | MIC (Aspergillus fumigatus [22]) | MIC (Lichtheimia corymbifera [24]) | MIC (Pichia kudriavzevii [25]) | MIC (Pseudomonas aeruginosa [30]) | MIC (Escherichia coli [31]) | MIC (Pichia kudriavzevii [33]) | MIC (Escherichia coli [35]) | MIC (Klebsiella pneumoniae [37]) | MIC (Klebsiella pneumoniae [38]) | MIC (Candida tropicalis [41]) | MIC (Candida tropicalis [43])
32 µM: MIC (Mycobacterium kansasii [10]) | MIC (Mycobacterium kansasii [29]) | MIC (Mycobacterium kansasii [32]) | MIC (Mycobacterium kansasii [34]) | MIC (Mycobacterium kansasii [40])
8.9 µM: IC50 (HepG2)
62.5 µM: MIC [5] | MIC [42]
16 µM: MIC [26] | MIC (Mycobacterium kansasii [28])
31.2 µM: MIC (Staphylococcus aureus [15]) | MIC (Staphylococcus aureus [17]) | MIC (Staphylococcus aureus [27]) | MIC (Staphylococcus aureus [36])
8 µM: MIC [39]
